According to ChEMBL document CHEMBL4177525, “Synthesis and evaluation of frentizole-based indolyl thiourea analogues as MAO/ABAD inhibitors for Alzheimer's disease treatment” (Bioorg Med Chem, 2017):
pIC50: −log10 of the molar value. Calls of active or inactive are those of the source. The calls are words filed in the database; no cut-off is given here.

Key:
[1] = molecular target: T1, peroxidase (horseradish peroxidase) (Raphanus sativus, UniProt K7N5L9); test: Inhibition of horse radish peroxidase assessed as residual activity at 50 uM by amplex red dye based fluorescence assay; details: horseradish peroxidase (isolated enzyme), probe Amplex Red, read-out: Activity
Outline: (§1)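 HRP (0.02 U/mL) given H2O2 20 µM directly as substrate plus Ampliflu Red 20 µM in 50 mM potassium phosphate pH 7.4. Compound at 50 or 5 µM, 1% DMSO; controls DMSO only. Resorufin fluorescence read at ex 535/em 595 nm, 30°C, as remaining HRP activity.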

[2] = Cytotoxicity against CHOK1 cells assessed as reduction in cell viability after 24 hrs by MTT assay; type: cell-based, Cricetulus griseus; details: chinese hamster, CHO-K1 cells; read-out: LC50
Outline: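 CHO-K1 cells grown as ECACC recommends, seeded 8000 per well; compounds from DMSO stocks diluted in F-12 with 10% FBS and 1% pen/strep (final DMSO at most 0.5%), exposed 24 h. Medium then replaced with 10 µM MTT for about 3 h, formazan dissolved in DMSO, absorbance read at 570 nm (650 nm reference). LC50 from control-subtracted triplicates by four-parameter regression; mean ± SEM of 3 independent runs.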

[3] = molecular target: T2, Amine oxidase [flavin-containing] A (Homo sapiens, UniProt P21397); test: Inhibition of human purified MAO-A expressed in insect cell membranes assessed as reduction in conversion of kynuramine to 4-hydroxyquinoline by spectrophotometric assay; details: for pIC50: read-out: IC50
T2 sequence (P21397 whole entry): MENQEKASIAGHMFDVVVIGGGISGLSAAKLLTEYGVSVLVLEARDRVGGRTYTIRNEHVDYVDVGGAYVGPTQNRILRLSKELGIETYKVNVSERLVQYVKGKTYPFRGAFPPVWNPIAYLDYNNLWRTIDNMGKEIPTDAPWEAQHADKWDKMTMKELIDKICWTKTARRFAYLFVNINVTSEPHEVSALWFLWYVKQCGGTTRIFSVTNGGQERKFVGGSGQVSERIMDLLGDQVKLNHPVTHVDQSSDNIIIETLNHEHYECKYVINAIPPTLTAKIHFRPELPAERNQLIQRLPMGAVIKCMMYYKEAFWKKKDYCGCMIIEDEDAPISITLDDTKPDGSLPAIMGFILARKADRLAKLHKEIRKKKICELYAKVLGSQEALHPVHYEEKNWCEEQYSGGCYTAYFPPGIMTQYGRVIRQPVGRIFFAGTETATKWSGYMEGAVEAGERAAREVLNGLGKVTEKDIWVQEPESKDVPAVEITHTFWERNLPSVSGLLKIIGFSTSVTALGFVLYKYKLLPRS

[4] = Quenching activity of the compound assessed as reduction in resorufin fluorescence; type: functional
Outline: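 Resorufin at 1 µM and 10 µM measured for fluorescence in the presence of compound at 50 µM.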

[5] = molecular target: T1, peroxidase (horseradish peroxidase); test: Inhibition of horse radish peroxidase assessed as residual activity at 5 uM by amplex red dye based fluorescence assay; details: horseradish peroxidase (isolated enzyme), probe Amplex Red, read-out: Activity; outline: as §1
[6] = molecular target: Amyloid beta-binding alcohol dehydrogenase (Homo sapiens, UniProt Q2L8D9); test: Inhibition of ABAD (unknown origin) assessed as residual activity at 100 uM using acetoacetyl-CoA in presence of NADH by spectrophotometric assay relative to control
Outline: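 Recombinant ABAD at 0.5 µg/mL with NADH 250 µM and acetoacetyl-CoA 120 µM; compound at 100 µM in 1% DMSO, controls with matching DMSO. Buffer 10 mM HEPES, 0.5% gelatin, pH 7.4 at 37°C. NADH consumption read as falling absorbance at 340 nm; reported as % remaining activity ± SEM from two biological repeats, each with three technical repeats.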

[7] = Solubility of the compound at 100 uM; type: physicochemical
Outline: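 Compounds checked for solubility in assay buffer at 100 µM.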

[8] = molecular target: T3, Amine oxidase [flavin-containing] B (Homo sapiens, UniProt P27338); test: Inhibition of human membrane bound MAO-B expressed in insect cell membranes assessed as reduction in conversion of kynuramine to 4-hydroxyquinoline by spectrophotometric assay; details: for pIC50: read-out: IC50
T3 sequence (P27338 whole entry): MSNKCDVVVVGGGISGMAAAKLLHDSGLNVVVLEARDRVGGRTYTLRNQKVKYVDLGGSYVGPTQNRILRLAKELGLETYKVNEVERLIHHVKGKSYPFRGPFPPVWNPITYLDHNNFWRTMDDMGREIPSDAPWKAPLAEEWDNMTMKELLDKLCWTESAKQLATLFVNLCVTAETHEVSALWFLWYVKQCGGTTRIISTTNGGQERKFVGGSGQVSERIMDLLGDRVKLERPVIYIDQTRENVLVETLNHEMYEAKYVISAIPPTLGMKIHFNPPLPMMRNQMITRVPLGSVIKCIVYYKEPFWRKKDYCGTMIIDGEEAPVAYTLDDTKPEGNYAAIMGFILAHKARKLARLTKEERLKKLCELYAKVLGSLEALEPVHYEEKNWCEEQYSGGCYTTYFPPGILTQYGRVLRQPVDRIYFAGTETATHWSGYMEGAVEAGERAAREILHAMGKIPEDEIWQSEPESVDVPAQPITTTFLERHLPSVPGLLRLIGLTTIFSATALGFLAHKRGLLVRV
Outline: (§2)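 Human MAO-A or MAO-B expressed in insect cell membranes, diluted 1/4000 (A) or 1/2000 (B). Kynuramine at 2×KM: 60 µM for MAO-A, 30 µM for MAO-B. Assay in 50 mM potassium phosphate pH 7.5, 30°C, 1% DMSO, absorbance at 314 nm. Inhibitor varied over 4 orders of magnitude, up to 100 µM. Linear rates from 8-10 assays fitted by 3-parameter regression with bottom fixed at zero; IC50 ± SE of estimate.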

[9] = molecular target: T2, Amine oxidase [flavin-containing] A; test: Inhibition of human membrane bound MAO-A expressed in insect cell membranes assessed as reduction in conversion of kynuramine to 4-hydroxyquinoline by spectrophotometric assay; details: for pIC50: read-out: IC50; outline: as §2

T1 sequence (K7N5L9 whole entry): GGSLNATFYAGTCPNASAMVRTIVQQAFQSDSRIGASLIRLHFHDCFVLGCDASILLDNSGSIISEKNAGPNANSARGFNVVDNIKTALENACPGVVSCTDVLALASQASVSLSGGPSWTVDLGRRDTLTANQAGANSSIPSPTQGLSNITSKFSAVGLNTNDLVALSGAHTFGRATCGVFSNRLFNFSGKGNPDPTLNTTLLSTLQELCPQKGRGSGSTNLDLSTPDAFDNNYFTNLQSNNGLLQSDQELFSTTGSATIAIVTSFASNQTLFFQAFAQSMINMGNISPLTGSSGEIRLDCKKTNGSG

| Structure (SMILES) | activity at 50 µM [1] | CC50 at 24 h [2] | IC50 [3] | Activity [4] | activity at 5 µM [5] | Activity [6] | solubility [7] | IC50 [8] | IC50 [9] | pIC50 [8] | pIC50 [3] | pIC50 [9] |
| --- | --- | --- | --- | --- | --- | --- | --- | --- | --- | --- | --- | --- |
| COc1ccc(CNC(=S)Nc2ccc3[nH]ccc3c2)cc1 | 54.4% | 232 µM | Not Active | inactive | 83.5% | 88.5% | Soluble |  |  |  |  |  |
| Oc1cccc(NC(=S)Nc2ccc3[nH]ccc3c2)c1 | 50.9% | 977 µM | Not Active | inactive | 81.4% | 91.6% | Soluble |  |  |  |  |  |
| COc1ccc2nc(NC(=O)Nc3ccccc3)sc2c1 [FRENTIZOLE] |  | 31 µM | Not Active |  |  |  |  | Not Active | Not Active |  |  |  |
| S=C(Nc1ccc2[nH]ccc2c1)Nc1cccc2cnccc12 | 47.9% | > 400 µM |  | inactive | 63.3% | 96.5% | Soluble |  |  | 5.40 | 4.62 | 4.62 |
| COc1ccc(NC(=S)Nc2ccc3[nH]ccc3c2)cc1OC | 41.5% | 797 µM | Not Active | inactive | 61% | 93.8% | Soluble |  |  |  |  |  |
| CCOC(=O)c1ccc(NC(=S)Nc2ccc3[nH]ccc3c2)cc1 | 36.6% | 123 µM |  | inactive | 65.8% | 74.6% | Soluble |  |  |  | 4.15 |  |
| COC(=O)c1cc(NC(=S)Nc2ccc3[nH]ccc3c2)ccc1O | 42.2% | 423 µM | Not Active | inactive | 61.2% | 90% | Soluble |  |  | 4.51 |  | < 4.00 |
| O=C(c1ccccc1)c1ccc(NC(=S)Nc2ccc3[nH]ccc3c2)cc1 | 71.4% | 20 µM | Not Active | inactive | 79.1% | 80.4% | Soluble |  |  |  |  |  |
| Oc1cc(Cl)ccc1NC(=S)Nc1ccc2[nH]ccc2c1 | 35.9% | 251 µM |  | inactive | 58.9% | 76% | Soluble |  |  | 6.52 | 4.41 | 5.20 |
| S=C(Nc1ccccc1)Nc1ccc2[nH]ccc2c1 | 46.1% | 337 µM |  | inactive | 81.4% | 85.8% | Soluble |  |  | 4.22 | < 4.52 | 4.24 |
| S=C(Nc1ccc(Oc2ccccc2)cc1)Nc1ccc2[nH]ccc2c1 | 65.6% | 36 µM | Not Active | inactive | 73.1% | 90.9% | Soluble |  |  |  |  |  |
| Cc1ccc(NC(=S)Nc2ccc3[nH]ccc3c2)c(O)c1 | 36.2% | 370 µM | Not Active | inactive | 47.3% | 87.2% | Soluble |  |  | 5.49 |  | 4.62 |
| CC(=O)c1ccc(NC(=S)Nc2ccc3[nH]ccc3c2)cc1 | 41.8% | 154 µM |  | inactive | 66.3% | 79.2% | Soluble |  |  |  | 4.17 |  |
| CC(=O)Nc1ccc(NC(=S)Nc2ccc3[nH]ccc3c2)cc1 | 39.3% | 1040 µM |  | inactive | 68.1% | 93% | Soluble |  |  | 4.43 | 4.15 | 4.15 |
| OCc1ccc(NC(=S)Nc2ccc3[nH]ccc3c2)cc1 | 51.4% | 1080 µM | Not Active | inactive | 88.2% | 84.2% | Soluble |  |  |  |  |  |
| COc1ccc(NC(=S)Nc2ccc3[nH]ccc3c2)cc1 | 46.5% | 476 µM |  | inactive | 67.6% | 91.3% | Soluble |  |  | 4.43 | 4.44 | 4.44 |
